S100A4 MyoIIA = blocks human S100A4 binding to myosin IIA peptide. P26447. S100A4/TAMRA-MyoIIA peptide fluorescence polarization. inhibition, % at 10.7 µM. 360,000 tested, 0.14% active;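 active = mean inhibition of at least 70% across replicates, with every replicate also reaching that level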
Target sequence (P26447 whole entry, looked up): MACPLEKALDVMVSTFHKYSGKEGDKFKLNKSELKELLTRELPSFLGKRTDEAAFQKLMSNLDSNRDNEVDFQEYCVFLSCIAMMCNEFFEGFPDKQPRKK
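Test system: S100A4 monomer protein. Medium: HEPES buffer with Ca2+, pH 7.2. Reagent: fluorescent myosin IIA peptide, 5 nM. Compound dosing: single-point compound testing. Timing: 5 min between mix addition and reading. Benchmarks: DMSO neutral and TFP positive wells.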
SIRT5 block = inhibitors of human sirtuin-5 desuccinylase; 330,000 tested, 1.1% active; inhibition, % at 15 µM; Q9NXA8; Purified SirT5, succinyl-peptide AMC, trypsin-coupled fluorescence; in the data active = inhibition above about 15%
Target sequence (Q9NXA8 whole entry, looked up): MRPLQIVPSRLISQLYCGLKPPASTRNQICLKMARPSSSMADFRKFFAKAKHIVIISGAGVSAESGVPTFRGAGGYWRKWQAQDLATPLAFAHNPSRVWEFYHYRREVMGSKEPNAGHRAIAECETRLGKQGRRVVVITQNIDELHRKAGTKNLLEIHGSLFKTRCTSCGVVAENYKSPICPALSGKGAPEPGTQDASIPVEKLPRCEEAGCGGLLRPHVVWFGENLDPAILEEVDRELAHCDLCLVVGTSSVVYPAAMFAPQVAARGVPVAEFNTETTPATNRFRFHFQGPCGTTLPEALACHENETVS
PKA-R2B act = activates the human PKA-R2B holoenzyme complex; activation, % at 11.4 µM; 340,000 tested, 0.079% active; P22694+P31323; PKA-R2B holoenzyme dissociation, Cy5-IP20 fluorescence polarization; R2B truncated from residue 108, S112A mutant; 0% DMSO only, 100% 113 µM cGMP;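 active = activation above a cutoff set at the mean over all compounds plus 3 SD, cut at about 18% in these data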;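 note: higher means more holoenzyme dissociation and a rise in polarization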
PKA-R1A activ = PKA-R1A complex activation; P00514+P68181; PKA-R1A dissociation, Cy5-IP20 fluorescence polarization; scaled: DMSO 0%, 113 µM cGMP 100%; activation, % at 11.4 µM; 340,000 tested, 0.083% active;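 active = percent activation above the mean of all tested compounds plus 3 SD, cut at about 19% in these data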;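 note: higher means more PKAc released from R1A so a rise in polarization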
CRFR2-BP antag = antagonists of CRF-binding protein/CRF-R2 receptor complex; HEK293 CRF-R2/CRF-BP, CRF-induced calcium fluorescence; inhibition, % at 11.8 µM; AID 588475; 350,000 tested, 0.59% active;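 active = inhibition of the ligand-induced calcium signal above about 50% at the single tested concentration, limit read from the data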
Active calls of the source: *; ! = a repeat was not active. Most compounds without a hit are left out; they make up all but 1.5% or so of the library.

CCN(CC)c1ccc(S(=O)(=O)N2CCOCC2)cc1NC(=O)CN1CCN(Cc2ccccc2)CC1 was read as S100A4 MyoIIA -1.2, SIRT5 block 29.1*, PKA-R2B act 1.0, PKA-R1A activ 0.0 and CRFR2-BP antag 10.3.
COc1ccc(C(=O)Nc2cc(C(F)(F)F)ccc2-n2cncn2)cc1 was read as PKA-R2B act 7.0, PKA-R1A activ 2.0 and CRFR2-BP antag -24.8.
For CCCNC(=O)N[C@@H]1C=C[C@@H](CC(=O)NCCc2ccccc2)O[C@H]1CO the results were S100A4 MyoIIA 15.7 and SIRT5 block -2.7.
For COc1ccccc1NC(=O)N1CCCCN2[C@@H](CO)[C@H](c3ccc(C#CC4CCCC4)cc3)[C@@H]2C1 the results were S100A4 MyoIIA -6.4 and SIRT5 block 16.9*.
Screening CC(C)(C)c1cc(C(=O)O)nn1-c1ccccc1 returned S100A4 MyoIIA -0.5, SIRT5 block 0.1, PKA-R2B act -1.4, PKA-R1A activ 11.1 and CRFR2-BP antag 67.8*.
CCOc1cc(N2CCOCC2)c(OCC)cc1NC(=O)C(C)C was read as S100A4 MyoIIA 1.4, SIRT5 block 0.9, PKA-R2B act 4.8, PKA-R1A activ -0.4 and CRFR2-BP antag 2.0.
Screening Cc1ccccc1C(=O)NCC(=O)OC1CCCCC1=O (stereo not drawn) returned S100A4 MyoIIA 2.0, SIRT5 block -1.9, PKA-R2B act 4.3, PKA-R1A activ 1.6 and CRFR2-BP antag 67.8*.
CCOC(=O)c1c(N2C(=O)Nc3ccccc3N2O)n[nH]c1-c1cccc(Cl)c1 was read as S100A4 MyoIIA -5.6, SIRT5 block 0.1, PKA-R2B act 1.6, PKA-R1A activ -11.2 and CRFR2-BP antag 67.9*.
COc1ccc(NC(=O)Nc2ccc3c(c2)C(=O)N([C@H](C)CO)C[C@H](C)[C@@H](CN(C)Cc2ccc(-c4ccccc4)cc2)O3)cc1 was read as S100A4 MyoIIA -2.9 and SIRT5 block 10.5.
Screening O=C(C[C@H]1C[C@H]2c3cc(NS(=O)(=O)c4ccc(F)cc4)ccc3O[C@H]2[C@@H](CO)O1)NCc1ccc(-c2ccccc2)cc1 returned S100A4 MyoIIA 0.4 and SIRT5 block 1.5.
CCN(C[C@@H]1[C@@H](c2ccccc2)[C@H](CO)N1C(C)=O)C(=O)c1ccccn1 was read as S100A4 MyoIIA 11.0 and SIRT5 block 6.2.
`C/C(=N\OCC(=O)Nc1ccc(F)c(F)c1F)c1cc2ccccc2o1` gave PKA-R2B act -3.9, PKA-R1A activ -13.3 and CRFR2-BP antag 54.0*.
`C[C@@H]1CN([C@H](C)CO)C(=O)c2c(c3ccccc3n2C)-c2ccccc2CO[C@@H]1CN(C)Cc1cccc2c1OCCCO2` gave S100A4 MyoIIA 18.3 and SIRT5 block 19.6*.
Screening C[C@@H]1CCCCO[C@@H](CN(C)Cc2ccc(Cl)c(Cl)c2)[C@@H](C)CN([C@H](C)CO)C(=O)c2cc(NS(=O)(=O)c3ccc(F)cc3)ccc2O1 returned S100A4 MyoIIA -6.2 and SIRT5 block 1.8.
For CCOCCCNC(=O)/C(C#N)=C/c1cc(C)c(O)c(C)c1 the results were S100A4 MyoIIA -6.5, SIRT5 block 23.3*, PKA-R2B act 0.3, PKA-R1A activ 6.3 and CRFR2-BP antag 13.9.
For O=C(NCC(F)(F)F)[C@@H]1[C@@H](CO)[C@@H]2Cn3c(cccc3=O)[C@@H]2N1Cc1cccc(F)c1 the results were S100A4 MyoIIA 17.0 and SIRT5 block 16.4*.
Screening NC(=O)CC(c1ccccc1)c1ccc2c(c1)OCO2 (stereo not drawn) returned S100A4 MyoIIA -0.2, SIRT5 block -3.4, PKA-R2B act 7.8, PKA-R1A activ -4.5 and CRFR2-BP antag -1.3.
O=c1c2ccccc2nc2c3ccccc3c(NCc3ccccn3)nn12 was read as S100A4 MyoIIA 8.2, SIRT5 block 111.6*, PKA-R2B act -9.8, PKA-R1A activ -5.5 and CRFR2-BP antag 17.6.
`O=C(Nc1nnc(S(=O)(=O)Nc2ccccc2)s1)c1ccccc1Cl` gave S100A4 MyoIIA 8.7, SIRT5 block 2.8, PKA-R2B act -7.5, PKA-R1A activ 3.6 and CRFR2-BP antag 75.9*.
For O=C(O)CSc1c(O)c2ccccc2[nH]c1=O the results were S100A4 MyoIIA -6.3, SIRT5 block 2.5, PKA-R2B act -17.2, PKA-R1A activ -2.2 and CRFR2-BP antag 2.2.
`Cc1ccc(S(=O)(=O)NN=Cc2c(O)ccc3ccccc23)cc1` gave S100A4 MyoIIA -1.0, PKA-R2B act -9.1, PKA-R1A activ 4.5 and CRFR2-BP antag 56.0*.
Cc1ccc(S(=O)(=O)/N=C2\C=C(Nc3cccc(C(=O)O)c3)C(=O)c3ccccc32)cc1 was read as S100A4 MyoIIA -3.5, SIRT5 block -3.0, PKA-R2B act -2.7, PKA-R1A activ -6.9 and CRFR2-BP antag 37.7.
For O=C(Nc1cccc(F)c1)N1CC(=O)N2[C@@H](CO)[C@@H](c3ccc(Br)cc3)[C@@H]2C1 the results were S100A4 MyoIIA 0.4 and SIRT5 block -2.8.
For O[C@H]1C[C@H](c2ccccc2)N(Cc2cccs2)C[C@@H]1n1cc(-c2ccc(F)cc2)nn1 the results were S100A4 MyoIIA -7.1, SIRT5 block 16.3*, PKA-R2B act 1.5, PKA-R1A activ -13.8 and CRFR2-BP antag -25.1.
For CC1=C(/C=C/C(C)=C/C=C/C(C)=C/CO)C(C)(C)CCC1 the results were S100A4 MyoIIA -17.2, SIRT5 block 25.5*, PKA-R2B act -9.8, PKA-R1A activ 4.7 and CRFR2-BP antag -14.6.
Screening COc1ccc(CN(C)C[C@@H]2Oc3ccc(NC(=O)NC(C)C)cc3CC(=O)N([C@@H](C)CO)C[C@H]2C)cc1 returned S100A4 MyoIIA 0.9 and SIRT5 block 6.2.
Cc1ccc(C(=O)NCCC(=O)N2CCC3(CC2)NCCc2[nH]cnc23)cc1C was read as S100A4 MyoIIA -1.9, SIRT5 block 27.8*, PKA-R2B act -4.8, PKA-R1A activ -2.7 and CRFR2-BP antag -2.4.
Screening CC(C)CC#Cc1ccc([C@@H]2[C@@H](CO)N3C(=O)CN(C(=O)c4ccccn4)C[C@H]23)cc1 returned S100A4 MyoIIA -5.0 and SIRT5 block 33.1*.
For Cc1c([N+](=O)[O-])cc(C(=O)Nc2ccc(NC(=O)c3ccco3)cc2)cc1[N+](=O)[O-] the results were S100A4 MyoIIA -3.6, SIRT5 block 19.3*, PKA-R2B act -1.5, PKA-R1A activ 3.2 and CRFR2-BP antag 12.5.
